Source: ChEMBL document CHEMBL1128440 (J Med Chem, 1995)

Tests used:
[1] = biological target: T1, Progesterone receptor (Homo sapiens) (UniProt P06401); test: Binding selectivity index as the ratio of RBA value to that of NSB value.
T1 sequence (whole entry): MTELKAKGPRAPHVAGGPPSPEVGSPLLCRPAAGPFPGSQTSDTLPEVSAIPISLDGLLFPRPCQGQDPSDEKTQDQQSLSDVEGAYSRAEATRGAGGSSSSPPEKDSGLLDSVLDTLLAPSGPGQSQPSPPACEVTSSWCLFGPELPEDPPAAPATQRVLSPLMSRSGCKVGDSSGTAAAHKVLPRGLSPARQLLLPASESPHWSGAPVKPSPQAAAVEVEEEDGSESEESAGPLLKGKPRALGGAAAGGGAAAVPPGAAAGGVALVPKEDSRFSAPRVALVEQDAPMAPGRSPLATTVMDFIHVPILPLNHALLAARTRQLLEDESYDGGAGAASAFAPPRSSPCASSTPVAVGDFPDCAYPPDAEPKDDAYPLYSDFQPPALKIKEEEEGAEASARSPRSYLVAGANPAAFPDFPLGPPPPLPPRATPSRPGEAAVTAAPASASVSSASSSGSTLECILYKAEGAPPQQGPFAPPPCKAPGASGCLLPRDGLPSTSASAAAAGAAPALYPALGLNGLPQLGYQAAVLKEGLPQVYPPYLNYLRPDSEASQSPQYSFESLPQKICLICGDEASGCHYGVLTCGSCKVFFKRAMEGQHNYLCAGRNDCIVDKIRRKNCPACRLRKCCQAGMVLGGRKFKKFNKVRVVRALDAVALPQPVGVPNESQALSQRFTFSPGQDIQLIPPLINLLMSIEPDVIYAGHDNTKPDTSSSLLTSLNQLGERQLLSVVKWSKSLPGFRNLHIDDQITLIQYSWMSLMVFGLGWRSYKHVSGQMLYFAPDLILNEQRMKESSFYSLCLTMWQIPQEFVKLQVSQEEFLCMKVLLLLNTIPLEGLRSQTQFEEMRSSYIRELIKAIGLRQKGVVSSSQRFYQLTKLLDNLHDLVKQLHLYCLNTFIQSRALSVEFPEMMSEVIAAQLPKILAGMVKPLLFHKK
Summary of the method: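 BSI calculated as the ratio of RBA to NSB.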

[2] = biological target: T1, Progesterone receptor (Homo sapiens); test: Nonspecific binding affinity against progesterone receptor was estimated relative to compound R5020
[3] = biological target: T1, Progesterone receptor (Homo sapiens); test: Relative binding affinity against progesterone receptor at 0 degree Celsius determined in a competitive radiometric binding assay (R5020=100%).
Summary of the method: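 Competitive radiometric binding at 0 °C against tritium-labeled R5020 as the standard (RBA = 100). Values are the average of two experiments.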

SMILES: CC[C@@H]1C[C@H]2[C@@H]3CCC4=CC(=O)CC[C@@H]4[C@H]3CC[C@]2(C)[C@H]1C(=O)CO
- BSI [1]: 206
- NSB [2]: 0.97
- RBA [3]: 200
